In ChEMBL document CHEMBL4177770, “Discovery of MK-6169, a Potent Pan-Genotype Hepatitis C Virus NS5A Inhibitor with Optimized Activity against Common Resistance-Associated Substitutions” (J Med Chem, 2018):
Changes are numbered by the printed parent chain.

Assays:
[1] = target: Genome polyprotein (Hepatitis C virus genotype 3a (isolate NZL1) (HCV)) (UniProt Q81258); assay: Inhibition of NS5A in HCV genotype 3a NZL1 infected in HB1 replicon cells assessed as decrease in viral replication by TaqMan-based assay; assay type: cell-based
[2] = target: Genome polyprotein (Hepatitis C virus genotype 1b (isolate Con1) (HCV)) (UniProt Q9WMX2); assay: Inhibition of NS5A in HCV genotype 1b Con1 infected in HB1 replicon cells assessed as decrease in viral replication by TaqMan-based assay; assay type: cell-based
[3] = Half life in Beagle dog at 1 mg/kg, iv by LC/MS method; assay type: ADME, organism-based, Canis lupus familiaris; details: in vivo
Summary of the method: (§1)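 Beagle dogs, two animals per group, dosed IV at 1 mg/kg in 60% PEG200. Plasma was prepared from collected blood by centrifugation, and compound was quantified by LC/MS.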

[4] = target: T1, Nonstructural protein 5A (Hepatitis C virus) (UniProt Q5L478); assay: Inhibition of NS5A L31V mutant in HCV genotype 1a infected in HuH7 replicon cells assessed as decrease in viral replication after 3 days by RT-PCR method; assay type: cell-based; details: Hepatitis C virus subtype 1a
T1 sequence (whole entry): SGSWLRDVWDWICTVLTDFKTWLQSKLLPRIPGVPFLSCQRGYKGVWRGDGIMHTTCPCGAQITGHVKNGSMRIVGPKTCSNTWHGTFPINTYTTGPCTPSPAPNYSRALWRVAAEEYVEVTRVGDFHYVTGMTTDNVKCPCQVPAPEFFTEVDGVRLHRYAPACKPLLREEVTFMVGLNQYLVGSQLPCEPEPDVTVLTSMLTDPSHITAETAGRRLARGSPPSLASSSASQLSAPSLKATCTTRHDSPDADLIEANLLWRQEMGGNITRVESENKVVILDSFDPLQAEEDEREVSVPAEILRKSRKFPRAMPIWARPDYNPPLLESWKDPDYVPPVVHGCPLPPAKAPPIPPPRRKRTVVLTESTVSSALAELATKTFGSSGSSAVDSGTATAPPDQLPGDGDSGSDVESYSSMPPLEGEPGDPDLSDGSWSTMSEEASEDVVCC

[5] = MRT in Wistar Han rat at 300 mg/kg, po by LC/MS method; assay type: ADME, organism-based; details: in vivo
Summary of the method: (§2)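 Single rising oral dose study in fed male Wistar Han rats, dosed PO in 10% TWEEN at the indicated doses. Plasma was obtained by centrifuging the blood, and compound levels were determined by LC/MS.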

[6] = Oral bioavailability in Beagle dog at 5 mg/kg by LC/MS method; assay type: ADME, organism-based, Canis lupus familiaris; details: in vivo
Summary of the method: (§3)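 Beagle dogs, two animals per dosing group. Oral dose was given in 10% TWEEN. Blood was collected and spun to plasma, and plasma compound levels were measured by LC/MS.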

[7] = Oral bioavailability in Wistar Han rat at 10 mg/kg by LC/MS method; assay type: ADME, organism-based; details: in vivo
Summary of the method: (§4)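 Male Wistar Han rats, two per dosing group, dosed orally at 10 mg/kg in 10% TWEEN. Plasma was separated from collected blood by centrifugation and analysed by LC/MS.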

[8] = MRT in Wistar Han rat at 100 mg/kg, po by LC/MS method; assay type: ADME, organism-based; details: in vivo; summary of the method: as §2
[9] = Tmax in Wistar Han rat at 10 mg/kg, po by LC/MS method; assay type: ADME, organism-based; details: in vivo; summary of the method: as §4
[10] = Drug level in Wistar Han rat at 100 mg/kg, po measured at 24 hrs by LC/MS method; assay type: ADME, organism-based; details: in vivo, read-out: Drug uptake; summary of the method: as §2
[11] = Tmax in Wistar Han rat at 300 mg/kg, po by LC/MS method; assay type: ADME, organism-based; details: in vivo; summary of the method: as §2
[12] = AUC in Wistar Han rat at 100 mg/kg, po by LC/MS method; assay type: ADME, organism-based; details: in vivo; summary of the method: as §2
[13] = target: T1, Nonstructural protein 5A (Hepatitis C virus); assay: Inhibition of NS5A in HCV genotype 1a infected in HuH7 replicon cells assessed as decrease in viral replication after 3 days by RT-PCR method; assay type: cell-based; details: Hepatitis C virus subtype 1a
[14] = AUC in Beagle dog at 5 mg/kg, po by LC/MS method; assay type: ADME, organism-based, Canis lupus familiaris; details: in vivo; summary of the method: as §3
[15] = Drug level in Beagle dog at 5 mg/kg, po measured at 24 hrs by LC/MS method; assay type: ADME, organism-based, Canis lupus familiaris; details: in vivo, read-out: Drug uptake; summary of the method: as §3
[16] = target: T1, Nonstructural protein 5A (Hepatitis C virus); assay: Inhibition of NS5A in HCV genotype 3a infected in HuH7 replicon cells assessed as decrease in viral replication after 3 days by RT-PCR method; assay type: cell-based; details: Hepatitis C virus subtype 3a
[17] = target: T1, Nonstructural protein 5A (Hepatitis C virus); assay: Inhibition of NS5A in HCV genotype 1b infected in HuH7 replicon cells assessed as decrease in viral replication after 3 days by RT-PCR method; assay type: cell-based; details: Hepatitis C virus subtype 1b
[18] = AUC in Wistar Han rat at 10 mg/kg, po by LC/MS method; assay type: ADME, organism-based; details: in vivo; summary of the method: as §4
[19] = Cmax in Wistar Han rat at 10 mg/kg, po by LC/MS method; assay type: ADME, organism-based; design: dose 10 mg/kg, route oral; details: in vivo; summary of the method: as §4
[20] = Clearance in Beagle dog at 1 mg/kg, iv by LC/MS method; assay type: ADME, organism-based, Canis lupus familiaris; details: in vivo; summary of the method: as §1
[21] = target: T1, Nonstructural protein 5A (Hepatitis C virus); assay: Inhibition of NS5A in HCV genotype 4a infected in HuH7 replicon cells assessed as decrease in viral replication after 3 days by RT-PCR method; assay type: cell-based; details: Hepatitis C virus subtype 4a
[22] = system: T2, Nonstructural protein 5A (Hepatitis C virus), Q5L478 [Y93H]; assay: Inhibition of NS5A Y93H mutant in HCV genotype 1a infected in HuH7 replicon cells assessed as decrease in viral replication after 3 days by RT-PCR method; assay type: cell-based; details: Hepatitis C virus subtype 1a
T2 sequence (whole entry): T1 sequence (whole entry) with Y93H

[23] = Cmax in Wistar Han rat at 100 mg/kg, po by LC/MS method; assay type: ADME, organism-based; design: dose 100 mg/kg, route oral; details: in vivo; summary of the method: as §2
[24] = Drug level in Wistar Han rat at 300 mg/kg, po measured at 24 hrs by LC/MS method; assay type: ADME, organism-based; details: in vivo, read-out: Drug uptake; summary of the method: as §2
[25] = Cmax in Beagle dog at 5 mg/kg, po by LC/MS method; assay type: ADME, organism-based, Canis lupus familiaris; design: dose 5 mg/kg, route oral; details: in vivo; summary of the method: as §3
[26] = Cmax in Wistar Han rat at 300 mg/kg, po by LC/MS method; assay type: ADME, organism-based; design: dose 300 mg/kg, route oral; details: in vivo; summary of the method: as §2
[27] = Clearance in Wistar Han rat at 2 mg/kg, iv by LC/MS method; assay type: ADME, organism-based; details: in vivo
Summary of the method: (§5)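 Male Wistar Han rats, two per group, dosed IV at 2 mg/kg in 60% PEG200. Plasma was obtained by centrifuging the blood, and compound concentrations were measured by LC/MS.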

[28] = Drug level in Wistar Han rat at 10 mg/kg, po measured at 24 hrs by LC/MS method; assay type: ADME, organism-based; details: in vivo, read-out: Drug uptake; summary of the method: as §4
[29] = MRT in Wistar Han rat at 10 mg/kg, po by LC/MS method; assay type: ADME, organism-based; details: in vivo; summary of the method: as §4
[30] = Tmax in Wistar Han rat at 100 mg/kg, po by LC/MS method; assay type: ADME, organism-based; details: in vivo; summary of the method: as §2
[31] = AUC in Wistar Han rat at 300 mg/kg, po by LC/MS method; assay type: ADME, organism-based; details: in vivo; summary of the method: as §2
[32] = target: T1, Nonstructural protein 5A (Hepatitis C virus); assay: Inhibition of NS5A L31M mutant in HCV genotype 2b infected in HuH7 replicon cells assessed as decrease in viral replication after 3 days by RT-PCR method; assay type: cell-based; details: Hepatitis C virus subtype 2b
[33] = Half life in Wistar Han rat at 2 mg/kg, iv by LC/MS method; assay type: ADME, organism-based; details: in vivo; summary of the method: as §5
[34] = system: Hepatitis C virus subtype 1a; assay: Resistance ratio of EC90 for NS5A L31V mutant in HCV genotype 1a infected in HuH7 replicon cells to EC90 for NS5A in HCV genotype 1a infected in HuH7 replicon cells; assay type: cell-based
[35] = Resistance ratio of EC90 for NS5A in HCV genotype 4a infected in HuH7 replicon cells to EC90 for NS5A in HCV genotype 1a infected in HuH7 replicon cells; assay type: cell-based
[36] = Resistance ratio of EC90 for NS5A in HCV genotype 3a infected in HuH7 replicon cells to EC90 for NS5A in HCV genotype 1a infected in HuH7 replicon cells; assay type: cell-based
[37] = system: Hepatitis C virus subtype 1a; assay: Resistance ratio of EC90 for NS5A Y93H mutant in HCV genotype 1a infected in HuH7 replicon cells to EC90 for NS5A in HCV genotype 1a infected in HuH7 replicon cells; assay type: cell-based
[38] = Resistance ratio of EC90 for NS5A in HCV genotype 1b infected in HuH7 replicon cells to EC90 for NS5A in HCV genotype 1a infected in HuH7 replicon cells; assay type: cell-based
[39] = Resistance ratio of EC90 for NS5A L31M mutant in HCV genotype 2b infected in HuH7 replicon cells to EC90 for NS5A in HCV genotype 1a infected in HuH7 replicon cells; assay type: cell-based

Genome polyprotein (Hepatitis C virus genotype 1b (isolate Con1) (HCV)), sequence (Q9WMX2 whole entry): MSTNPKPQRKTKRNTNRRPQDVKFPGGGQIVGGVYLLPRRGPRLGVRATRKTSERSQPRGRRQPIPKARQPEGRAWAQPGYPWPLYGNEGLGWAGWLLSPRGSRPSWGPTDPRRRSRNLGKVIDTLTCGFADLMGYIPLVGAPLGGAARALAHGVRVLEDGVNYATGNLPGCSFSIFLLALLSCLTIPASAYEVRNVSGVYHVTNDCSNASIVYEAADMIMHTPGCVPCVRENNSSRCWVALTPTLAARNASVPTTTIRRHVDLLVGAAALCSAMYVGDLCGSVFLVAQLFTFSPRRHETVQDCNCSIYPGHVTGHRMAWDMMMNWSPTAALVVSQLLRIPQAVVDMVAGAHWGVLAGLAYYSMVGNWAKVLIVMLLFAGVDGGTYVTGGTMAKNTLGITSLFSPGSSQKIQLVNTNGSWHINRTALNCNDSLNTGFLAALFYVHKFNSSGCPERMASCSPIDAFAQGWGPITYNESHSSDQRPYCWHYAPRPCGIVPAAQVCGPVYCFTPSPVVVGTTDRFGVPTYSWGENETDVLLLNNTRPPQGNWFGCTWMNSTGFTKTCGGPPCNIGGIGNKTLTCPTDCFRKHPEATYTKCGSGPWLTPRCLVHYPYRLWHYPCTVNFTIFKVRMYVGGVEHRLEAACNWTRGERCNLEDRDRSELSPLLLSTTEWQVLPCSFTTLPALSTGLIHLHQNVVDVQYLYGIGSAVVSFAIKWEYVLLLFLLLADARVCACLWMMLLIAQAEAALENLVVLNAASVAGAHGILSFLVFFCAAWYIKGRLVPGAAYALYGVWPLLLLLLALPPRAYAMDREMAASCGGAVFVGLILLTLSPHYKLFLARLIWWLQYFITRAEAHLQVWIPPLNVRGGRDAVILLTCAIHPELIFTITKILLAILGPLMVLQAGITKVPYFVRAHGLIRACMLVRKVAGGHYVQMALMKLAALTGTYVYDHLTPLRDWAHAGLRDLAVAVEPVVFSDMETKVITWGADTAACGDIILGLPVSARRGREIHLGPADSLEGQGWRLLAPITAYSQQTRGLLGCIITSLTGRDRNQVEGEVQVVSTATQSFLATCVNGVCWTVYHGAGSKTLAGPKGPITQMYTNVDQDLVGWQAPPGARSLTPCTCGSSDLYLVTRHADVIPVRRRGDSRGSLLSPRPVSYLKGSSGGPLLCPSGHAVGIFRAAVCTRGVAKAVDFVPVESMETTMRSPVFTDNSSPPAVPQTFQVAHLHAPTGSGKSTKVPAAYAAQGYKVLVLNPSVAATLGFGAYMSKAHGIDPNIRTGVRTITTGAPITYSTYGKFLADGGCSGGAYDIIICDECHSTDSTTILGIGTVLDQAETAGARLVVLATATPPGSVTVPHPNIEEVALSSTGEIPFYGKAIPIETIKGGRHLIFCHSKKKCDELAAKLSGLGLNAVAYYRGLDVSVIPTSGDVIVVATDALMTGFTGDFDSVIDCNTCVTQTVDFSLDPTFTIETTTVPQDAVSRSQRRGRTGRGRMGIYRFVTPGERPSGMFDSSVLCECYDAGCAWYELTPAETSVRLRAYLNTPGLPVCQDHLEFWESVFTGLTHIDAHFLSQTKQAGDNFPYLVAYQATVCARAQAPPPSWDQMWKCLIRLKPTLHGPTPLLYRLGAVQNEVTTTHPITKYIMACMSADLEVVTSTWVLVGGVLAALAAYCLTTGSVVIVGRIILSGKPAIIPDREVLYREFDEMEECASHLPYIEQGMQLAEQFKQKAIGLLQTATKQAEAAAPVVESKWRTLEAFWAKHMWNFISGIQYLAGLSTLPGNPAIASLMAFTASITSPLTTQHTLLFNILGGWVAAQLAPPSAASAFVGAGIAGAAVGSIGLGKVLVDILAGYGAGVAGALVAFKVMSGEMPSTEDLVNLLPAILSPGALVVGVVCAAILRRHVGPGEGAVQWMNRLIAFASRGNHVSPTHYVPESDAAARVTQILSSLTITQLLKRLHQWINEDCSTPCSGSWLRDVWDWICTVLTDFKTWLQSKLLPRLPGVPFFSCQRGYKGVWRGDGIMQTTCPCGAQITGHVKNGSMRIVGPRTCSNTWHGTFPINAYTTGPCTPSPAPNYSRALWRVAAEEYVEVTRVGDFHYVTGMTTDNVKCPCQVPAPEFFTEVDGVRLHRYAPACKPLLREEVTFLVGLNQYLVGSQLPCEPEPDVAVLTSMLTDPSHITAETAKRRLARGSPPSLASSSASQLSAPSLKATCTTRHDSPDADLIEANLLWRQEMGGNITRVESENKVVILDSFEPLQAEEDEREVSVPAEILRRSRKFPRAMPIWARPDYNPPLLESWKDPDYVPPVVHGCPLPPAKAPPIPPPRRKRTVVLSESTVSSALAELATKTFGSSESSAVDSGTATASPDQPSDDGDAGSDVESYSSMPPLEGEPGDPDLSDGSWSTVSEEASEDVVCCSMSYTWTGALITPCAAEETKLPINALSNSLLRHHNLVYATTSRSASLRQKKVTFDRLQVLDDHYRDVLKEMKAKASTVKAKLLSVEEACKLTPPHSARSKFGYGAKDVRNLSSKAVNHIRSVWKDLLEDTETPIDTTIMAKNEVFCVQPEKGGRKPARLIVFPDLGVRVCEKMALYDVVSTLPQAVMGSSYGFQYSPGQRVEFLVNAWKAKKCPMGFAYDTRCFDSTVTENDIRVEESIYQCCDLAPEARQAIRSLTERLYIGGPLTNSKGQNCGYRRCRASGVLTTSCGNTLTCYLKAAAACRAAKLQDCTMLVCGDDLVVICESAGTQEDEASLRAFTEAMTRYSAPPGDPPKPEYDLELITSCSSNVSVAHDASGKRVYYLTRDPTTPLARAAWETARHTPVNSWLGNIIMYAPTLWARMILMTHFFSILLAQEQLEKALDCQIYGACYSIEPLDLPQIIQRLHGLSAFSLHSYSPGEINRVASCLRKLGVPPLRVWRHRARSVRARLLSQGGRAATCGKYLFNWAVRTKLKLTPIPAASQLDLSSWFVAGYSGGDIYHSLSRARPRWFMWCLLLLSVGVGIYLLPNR

SMILES	half-life [3] [h]	EC90 [4] [pM]	MRT [5] [h]	bioavailability [6] [%]	bioavailability [7] [%]	MRT [8] [h]	Tmax [9] [h]	concentration at 24 h [10] [nM]	Tmax [11] [h]	AUC [12] [µM·h]	EC90 [13] [pM]	AUC [14] [µM·h]	concentration at 24 h [15] [nM]	EC90 [16] [pM]	EC90 [17] [pM]	AUC [18] [µM·h]	Cmax [19] [nM]	clearance [20] [mL/min/kg]	EC90 [21] [pM]	EC90 [22] [pM]	further results
COC(=O)N[C@H](C(=O)N1CCC[C@H]1c1nc(-c2ccc3c(c2)O[C@@H](c2ccccc2)n2c-3cc3cc(-c4c[nH]c([C@@H]5CCCN5C(=O)[C@@H](NC(=O)OC)C(C)C)n4)ccc32)c[nH]1)C(C)C	–	–	–	–	–	–	–	–	–	–	–	–	–	–	–	–	–	–	–	–	EC90 [1]: 120 pM; EC90 [2]: 6 pM
COC(=O)N[C@H](C(=O)N1CCC[C@H]1c1ncc(-c2cc(F)c3c(c2)O[C@@H](c2ccc(C4CC4)s2)n2c-3cc3cc(-c4cnc([C@@H]5CCCN5C(=O)[C@@H](NC(=O)OC)C5C[C@@H](C)O[C@@H](C)C5)[nH]4)ccc32)[nH]1)C(C)C (stereo partly specified)	7.2	5	11	8.5	5.9	17	4	27	6	1.95	4	2.42	11	8	4	0.33 to 0.92	67 to 80	3	7	27	Cmax [23]: 220 nM; concentration at 24 h [24]: 40 nM; Cmax [25]: 330 nM; Cmax [26]: 390 nM; clearance [27]: 11 mL/min/kg; concentration at 24 h [28]: 3 to 5 nM; MRT [29]: 9 h; Tmax [30]: 2 h; AUC [31]: 4.08 µM·h; EC90 [32]: 25 pM; half-life [33]: 5.1 h
COC(=O)N[C@H](C(=O)N1CCC[C@H]1c1ncc(-c2cc(F)c3c(c2)O[C@@H](c2ccc(C4CC4)s2)n2c-3cc3cc(-c4cnc([C@@H]5CCCN5C(=O)[C@@H](NC(=O)OC)C5CCOCC5)[nH]4)ccc32)[nH]1)C(C)C	4.2	6	9.9	11	3.1	8.3	3	11	4	1.64	4	2.61	22	8	5	0.14 to 0.29	34 to 20000	4	5	18	Ratio [34]: < 10; Ratio [35]: < 10; Ratio [36]: < 10; Ratio [37]: < 10; Ratio [38]: < 10; Cmax [23]: 200 nM; concentration at 24 h [24]: 32 nM; Cmax [25]: 460 nM; Cmax [26]: 360 nM; clearance [27]: 18 mL/min/kg; concentration at 24 h [28]: 2 to 1000 nM; MRT [29]: 7.9 h; Tmax [30]: 4 h; Ratio [39]: < 10; AUC [31]: 3.99 µM·h; EC90 [32]: 14 pM; half-life [33]: 4 h
COC(=O)N[C@H](C(=O)N1CCC[C@H]1c1ncc(-c2cc(F)c3c(c2)O[C@@H](c2ccc(C4CC4)s2)n2c-3cc3cc(-c4cnc([C@@H]5CCCN5C(=O)[C@@H](NC(=O)OC)C5C[C@@H](C)O[C@H](C)C5)[nH]4)ccc32)[nH]1)C(C)C (stereo partly specified)	11.3	4	9.3	18.7	6.3	7.6	3	9	7	2.07	4	5.05	87	7	4	0.31 to 0.93	50 to 119	2.6	7	15	Cmax [23]: 240 nM; concentration at 24 h [24]: 29 nM; Cmax [25]: 640 nM; Cmax [26]: 510 nM; clearance [27]: 11 mL/min/kg; concentration at 24 h [28]: 1 to 4 nM; MRT [29]: 6 h; Tmax [30]: 3 h; AUC [31]: 5.58 µM·h; EC90 [32]: 12 pM; half-life [33]: 3.6 h
